Measured values pooled from the literature.
Lines come from different studies, so protocols differ.
JAK1 JH1: Tyrosine-protein kinase JAK1, JH1 (JAK1, Homo sapiens, UniProt P23458)
JAK1: Tyrosine-protein kinase JAK1 (JAK1, Homo sapiens, UniProt P23458)
JAK1 JH2: Tyrosine-protein kinase JAK1, JH2 (JAK1, Homo sapiens, UniProt P23458)

`CS(=O)(=O)N1CCCC(NC(=O)[C@H](CCC2CCCCC2)NC(=O)c2ccc(CNC(=O)c3cnc4ccccn34)cc2)C1` (stereo partly drawn) has a remaining binding of 64% (JAK1 JH1; cell-free assay, competition with immobilised ligand; 0.1 µM).
For `COc1cc2c(Nc3ccc(Br)cc3F)ncnc2cc1OCC1CCN(C)CC1`, the remaining signal was 99.1% (JAK1; cell-free assay; 0.5 µM).
`O=C(Nc1cnn(-c2csc(C(=O)NC3COC3)c2)c1)Nc1ccccc1Cl` has a remaining activity of 98.7% (JAK1; enzyme activity, inhibitor; 5 µM).
For `CC(C)(O)[C@H]1CC[C@H](Nc2ccc3ncc(-c4cccc(C(F)(F)F)c4)n3n2)CC1`, the remaining activity was 82.4% (JAK1; enzyme activity, inhibitor; 1 µM).
The inhibition of `CN(C)C1CCN(CC#Cc2nn(C3CCCC3)c3nc(NCc4ccccc4)ncc23)C1` (stereo not drawn) is reported as 2% (JAK1; enzyme activity, inhibitor, FRET; 10 µM).
With `COc1cc2nccc(Oc3ccc(NC(=O)c4c5n(n(-c6ccc(F)cc6)c4=O)CCCC5)cc3)c2cc1OC` the inhibition was -5% (JAK1; enzyme activity, inhibitor; 0.1 µM).
With `c1nc2c(Nc3ccc4c(c3)OCCO4)nc(Nc3ccc4c(c3)OCCO4)nc2[nH]1` the activity vs control was 2.5% (JAK1 JH2; enzyme activity, inhibitor; 10 µM).
`CC(=O)C1=C(C)N(c2cccc(C(F)(F)F)c2)C(=O)N[C@@H]1c1ccc(C#N)nc1` gave a remaining binding of 85.9% (JAK1 JH1; cell-free assay, competition with immobilised ligand; 1 µM).
`Cc1ccc(C(=O)NCc2ccsc2)cc1C#Cc1cn(C(C)C)c2ncnc(N)c12` gave an activity vs control of 94% (JAK1 JH1; enzyme activity, inhibitor; 1 µM).
The remaining signal of `Oc1ccc(-c2nc(-c3ccncc3)c(-c3ccc(F)cc3)[nH]2)cc1` is reported as 102% (JAK1; cell-free assay; 0.5 µM).
`CS(=O)(=O)NCC[C@H](NC(=O)c1cncc2c1cnn2-c1ccc(F)cc1)c1ccnc(S(C)(=O)=O)c1` has a remaining binding of 96% (JAK1 JH1; cell-free assay, competition with immobilised ligand; 1 µM).
With `CC1CCCN1c1nccc(-c2cnn3ncccc23)n1` (stereo not drawn) the remaining binding was 100% (JAK1; binding; 1 µM).
`C[C@H](c1cccc(C#N)c1)n1cc(Cl)cc(C(N)=O)c1=N` has a remaining binding of 57% (JAK1 JH1; cell-free assay, competition with immobilised ligand; 1 µM).
With `CN1CC(Oc2cnc(C#N)cc2-c2ccn3nc(NC(=O)C4CC4)cc3c2)C1` the inhibition was -10% (JAK1; enzyme activity, inhibitor; 1 µM).
For `O=C1NC(=O)c2cc(Nc3ccc(F)cc3)c(Nc3ccc(F)cc3)cc21`, the remaining signal was 91.5% (JAK1; cell-free assay; 0.5 µM).
For `O=c1nc(-c2ccccn2)sc2ccccc12`, the remaining binding was 86% (JAK1 JH2; binding, competition with immobilised ligand; 1 µM).
For `Nc1ncnc2occ(-c3ccc(NC(=O)Nc4cc(C(F)(F)F)ccc4F)cc3)c12`, the remaining signal was 0.9% (JAK1 JH1; cell-free assay, inhibitor; 20 µM).
`CC(C)(C)c1nc2c(s1)c1nc(N)ncc1c1ccc(NS(=O)(=O)c3c(F)cccc3F)c(F)c12` gave a remaining activity of 90% (JAK1; enzyme activity, inhibitor, radiometric; 1 µM).
The remaining signal of `CCN(CC)CCNC(=O)c1c(C)[nH]c(/C=C2\C(=O)Nc3ccc(F)cc32)c1C` is reported as 71.9% (JAK1; cell-free assay; 0.5 µM).
The inhibition of `CCOc1cc(-c2nncn2C)ccc1Nc1ncc2cc(C)nc(NCC(C)(C)C)c2n1` is reported as under 15% (JAK1; enzyme activity, inhibitor, FRET; 1 µM).
The remaining signal of `C[C@@H]1CCN(c2nccc(-c3cnn4ncccc34)n2)C1` is reported as 82% (JAK1 JH1; cell-free assay; 1 µM).
`CN(C)C(=O)Cn1cc(-c2nc(C3(c4ccc(-c5cnc(N)nc5)cc4)CC3)no2)cn1` has a remaining binding of 100% (JAK1 JH2; cell-free assay, competition with immobilised ligand; 1 µM).
`CS(=O)(=O)Nc1cccc(-c2csc(NC(=O)CSc3nc4nccnc4c(=O)n3CCc3ccccc3)n2)c1` has an inhibition of 9% (JAK1; enzyme activity, inhibitor; 10 µM).
For `O=C(NCc1ncc(C(F)(F)F)cc1Cl)c1ccc2c(c1)C1(CCS(=O)(=O)CC1)[C@@H](C1CC1)N2S(=O)(=O)c1ccc(F)cc1`, the remaining binding was 85% (JAK1 JH2; cell-free assay, competition with immobilised ligand; 1 µM).
The remaining binding of `CN(CCCC(F)(F)F)c1nccc(-c2cnn3ncccc23)n1` is reported as 100% (JAK1 JH1; cell-free assay, competition with immobilised ligand; 1 µM).
`C=CC(=O)Nc1cc(Nc2nccc(Nc3cc(Cl)c(F)cc3C(C)(C)O)n2)c(OC)cc1N1CC[C@@H](N(C)C)C1` gave an inhibition of 6% (JAK1; enzyme activity, inhibitor; 1 µM).
`CC/C(=N\NC(=O)NCc1cccc(O)c1)c1ccc(O)c(C)c1O` has an inhibition of 3.4% (JAK1; enzyme activity, inhibitor; 0.1 µM).
With `CS(=O)(=O)N1CCCC(NC(=O)[C@H](CCC2CCCCC2)NC(=O)c2ccc(CNc3ncnc4c3nnn4-c3ccccc3)cc2)C1` (stereo partly drawn) the remaining binding was 89% (JAK1 JH2; cell-free assay, competition with immobilised ligand; 0.1 µM).
For `N[C@H]1CCN(c2nccc(-c3cnn4ncccc34)n2)C1`, the remaining signal was 100% (JAK1 JH1; cell-free assay; 1 µM).
With `COc1cc2ncnc(Nc3ccc(Oc4ccccc4)c(C)c3C)c2cc1OC` the inhibition was -4% (JAK1; enzyme activity, inhibitor; 1 µM).
